Key:
[1] = In vitro inhibition against L-type calcium influx in mouse pituitary tumor derived cells (AtT-20); type: functional; conditions: AtT20
[2] = molecular target: T1, Voltage-dependent N-type calcium channel subunit alpha-1B (Homo sapiens, UniProt Q00975); experiment: In vitro inhibition against N-type calcium influx in IMR-32 cells; type: functional, cell-based
Target sequence in this assay (Q00975 whole entry): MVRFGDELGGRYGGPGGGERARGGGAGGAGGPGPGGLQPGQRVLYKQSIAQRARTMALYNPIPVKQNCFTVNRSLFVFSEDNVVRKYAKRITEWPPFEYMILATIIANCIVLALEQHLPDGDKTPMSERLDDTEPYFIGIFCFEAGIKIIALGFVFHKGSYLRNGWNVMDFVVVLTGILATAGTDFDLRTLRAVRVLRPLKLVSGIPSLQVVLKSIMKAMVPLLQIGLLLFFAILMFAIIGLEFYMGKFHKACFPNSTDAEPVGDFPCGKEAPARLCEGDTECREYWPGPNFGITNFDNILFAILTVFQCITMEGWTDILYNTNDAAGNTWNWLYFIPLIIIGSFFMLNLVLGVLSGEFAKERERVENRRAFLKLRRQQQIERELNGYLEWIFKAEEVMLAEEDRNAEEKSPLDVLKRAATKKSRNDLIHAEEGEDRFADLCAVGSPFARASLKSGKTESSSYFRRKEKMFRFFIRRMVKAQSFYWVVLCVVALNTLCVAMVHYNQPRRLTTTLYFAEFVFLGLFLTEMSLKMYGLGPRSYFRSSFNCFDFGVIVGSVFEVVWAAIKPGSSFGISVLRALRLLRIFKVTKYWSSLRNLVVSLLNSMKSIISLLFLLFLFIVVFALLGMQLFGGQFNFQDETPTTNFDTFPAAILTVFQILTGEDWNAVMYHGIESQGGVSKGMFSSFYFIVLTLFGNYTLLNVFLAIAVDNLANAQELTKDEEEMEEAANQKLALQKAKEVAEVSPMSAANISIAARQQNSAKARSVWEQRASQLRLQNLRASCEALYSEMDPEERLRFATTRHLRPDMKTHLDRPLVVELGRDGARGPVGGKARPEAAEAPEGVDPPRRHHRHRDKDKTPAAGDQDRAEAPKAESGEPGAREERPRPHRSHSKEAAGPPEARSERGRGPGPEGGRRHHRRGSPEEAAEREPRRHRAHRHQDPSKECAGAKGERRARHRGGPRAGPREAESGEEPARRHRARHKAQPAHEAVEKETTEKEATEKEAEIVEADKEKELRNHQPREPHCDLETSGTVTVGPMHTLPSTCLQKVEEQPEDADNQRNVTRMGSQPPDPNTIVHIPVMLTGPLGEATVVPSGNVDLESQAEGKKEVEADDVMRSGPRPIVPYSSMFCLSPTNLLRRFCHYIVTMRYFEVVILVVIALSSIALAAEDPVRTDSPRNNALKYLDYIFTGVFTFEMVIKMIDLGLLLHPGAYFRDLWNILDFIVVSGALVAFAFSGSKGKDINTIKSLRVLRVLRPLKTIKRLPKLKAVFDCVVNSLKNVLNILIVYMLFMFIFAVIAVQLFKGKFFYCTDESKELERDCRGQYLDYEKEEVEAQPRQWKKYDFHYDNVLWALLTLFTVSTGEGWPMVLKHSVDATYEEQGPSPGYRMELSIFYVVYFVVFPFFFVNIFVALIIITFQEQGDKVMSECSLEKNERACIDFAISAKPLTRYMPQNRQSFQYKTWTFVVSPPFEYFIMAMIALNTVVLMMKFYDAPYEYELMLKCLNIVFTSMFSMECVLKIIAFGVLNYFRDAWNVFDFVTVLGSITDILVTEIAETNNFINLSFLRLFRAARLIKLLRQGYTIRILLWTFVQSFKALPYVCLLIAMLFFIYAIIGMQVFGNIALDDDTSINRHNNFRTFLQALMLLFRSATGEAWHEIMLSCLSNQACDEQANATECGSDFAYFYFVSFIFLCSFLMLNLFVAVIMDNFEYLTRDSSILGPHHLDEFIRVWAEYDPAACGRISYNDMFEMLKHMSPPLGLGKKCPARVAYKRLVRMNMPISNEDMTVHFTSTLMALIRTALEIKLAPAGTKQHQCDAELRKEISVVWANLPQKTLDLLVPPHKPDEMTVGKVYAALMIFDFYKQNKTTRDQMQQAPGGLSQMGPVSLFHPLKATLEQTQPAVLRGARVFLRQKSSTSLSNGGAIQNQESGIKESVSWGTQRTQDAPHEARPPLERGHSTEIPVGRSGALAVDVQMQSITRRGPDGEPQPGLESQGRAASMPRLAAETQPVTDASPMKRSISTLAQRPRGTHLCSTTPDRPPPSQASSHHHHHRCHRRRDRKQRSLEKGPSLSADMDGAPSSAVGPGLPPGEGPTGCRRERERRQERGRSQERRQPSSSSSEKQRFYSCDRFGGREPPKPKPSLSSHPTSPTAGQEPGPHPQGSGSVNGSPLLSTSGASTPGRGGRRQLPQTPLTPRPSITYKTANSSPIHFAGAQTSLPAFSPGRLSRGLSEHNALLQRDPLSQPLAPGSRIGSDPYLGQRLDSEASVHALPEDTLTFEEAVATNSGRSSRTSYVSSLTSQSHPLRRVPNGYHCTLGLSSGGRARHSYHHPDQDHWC

[3] = Selectivity ratio between the L-type to N-type calcium influx; type: functional
[4] = molecular target: T1, Voltage-dependent N-type calcium channel subunit alpha-1B; experiment: In vitro inhibition of N-type calcium channel current in IMR-32 cells at 10 uM; type: functional
Target sequence in this assay (Q00975 whole entry, looked up): as the sequence (Q00975 whole entry) above

Rattus norvegicus [5] = experiment: In vivo analgesic efficacy in the rat formalin induced pain model at 3 nmol/rat intrathecal dose; type: functional
Summary of the method: (§1)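 Rat formalin test. The read-out was paw flinching during the persistent nociceptive phase, expressed as % inhibition, n=3. Blood pressure and neurological behavior were also observed.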

Rattus norvegicus [6] = experiment: In vivo analgesic efficacy in rat formalin induced pain model at 100 mg/kg peroral dose; type: functional; conditions: route oral; summary of the method: as §1

Row | Compound | IC50 [1] [µM] | IC50 [2] [nM] | Selectivity ratio [3] | inhibition [4] [%] | Inhibition (Rattus norvegicus [5]) [%] | inhibition in vivo at 100 mg/kg (Rattus norvegicus [6]) [%]
1 | COc1ccc(COC(=O)[C@H](COCC2CCCCC2)NC(=O)OC(C)(C)C)cc1 | 8.4 | 1200 | 7 | – | – | –
2 | COc1ccc(COC(=O)[C@H](COC(=O)C2CCCCC2)NC(=O)OC(C)(C)C)cc1 | 10 | 1600 | 6.3 | – | – | –
3 | COC(=O)C[C@H](NC(=O)OC(C)(C)C)C(=O)OCc1ccc(OC)cc1 | 14 | 26000 | 0.5 | – | – | –
4 | COc1ccc(CNC(=O)[C@H](COCC2CCCCC2)NC(=O)OC(C)(C)C)cc1 | 3.8 | 950 | 4 | 38 | 35 | –
5 | COc1ccc(COC(=O)[C@@H](CC(=O)OC2CCCC2)NC(=O)OC(C)(C)C)cc1 | 2.9 | 2000 | 1.5 | – | – | –
6 | COc1ccc(COC(=O)[C@H](CC(=O)OC2CCCCCC2)NC(=O)OC(C)(C)C)cc1 | 12 | 2600 | 4.6 | – | – | –
7 | COc1cccc(COC(=O)[C@H](CC(=O)OC2CCCC2)NC(=O)OC(C)(C)C)c1 | 12 | 3800 | 3.2 | – | – | –
8 | COc1ccc(COC(=O)[C@H](CC(=O)OC2CCCC2)NC(=O)OC(C)(C)C)cc1 | 15 | 3400 | 4.4 | 34 | 31 | –
9 | COc1ccccc1COC(=O)[C@H](CC(=O)OC1CCCC1)NC(=O)OC(C)(C)C | 15 | 5400 | 2.8 | – | – | –
10 | CC(C)(C)OC(=O)N[C@@H](CC(=O)OC1CCCC1)C(=O)OCc1ccc(Cl)cc1 | 16 | 3300 | 4.8 | – | – | –
11 | COc1ccc(CNC(=O)[C@H](CSCC2CCCC2)NC(=O)OC(C)(C)C)cc1 | 3.9 | 630 | 6.2 | 45 | 47 | 43
12 | COc1ccc(CNC(=O)[C@H](CCOC2CCCCC2)NC(=O)OC(C)(C)C)cc1 | 13 | 4000 | 3.3 | – | – | –
13 | COc1ccc(CN(C)C(=O)[C@H](COCC2CCCCC2)NC(=O)OC(C)(C)C)cc1 | 1.4 | 1800 | 0.8 | – | – | –
14 | COc1ccc(COC(=O)[C@H](CC(=O)OC2CCC2)NC(=O)OC(C)(C)C)cc1 | 28 | 15000 | 1.9 | – | – | –
15 | COc1ccc(CNC(=O)[C@H](CSCC2CCCCC2)NC(=O)OC(C)(C)C)cc1 | 1.7 | 610 | 2.8 | 66 | 36 | –
16 | CC(C)(C)OC(=O)N[C@@H](CC(=O)OC1CCCC1)C(=O)OCc1ccc(Br)cc1 | 5.3 | 3400 | 1.6 | – | – | –
17 | COc1ccc(COC(=O)[C@H](CC(=O)OC2CCCCC2)NC(=O)OC(C)(C)C)cc1 | 16 | 2300 | 7 | – | – | –

From ChEMBL document CHEMBL1133896, “Structure-activity study and analgesic efficacy of amino acid derivatives as N-type calcium channel blockers” (Bioorg Med Chem Lett, 2001)
